Source: PubChem BioAssay (several laboratories)
STAT3 act = IL-6 driven STAT3 reporter potentiators, primary screen, U3A cells, luciferase, luminescence, MLSCN library; IL-6 STAT3-luciferase reporter; 100% = signal with IL-6 EC80 alone; activation (% of control), % at 5.6 µM; actives 0.91% (n = 190,000); AID 871, 2007;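 active means activation above the screen-wide mean of compound activation plus 3 SD, cut at about 130% in these data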;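 further: 0% = background luminescence of wells with medium and substrate only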
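Material: STAT3-luciferase reporter U3A cells. Controls: IL-6-treated wells, 100% activation. Read-out: % activation versus median of IL-6-stimulated wells. Probe or stimulus: IL-6 stimulus at 33 ng/mL final. Timing: compound 1 h, then IL-6 6 h at 37 °C. Signal: reporter luminescence signal.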
STAT1 blocker = STAT1 signaling inhibitors, primary screen, cell-based, HTS, luciferase reporter | NIH 3T3 STAT1-luciferase reporter, IFN-gamma, luminescence | inhibition, % at 5.5 µM | actives 0.35% (n = 200,000) | AID 920, 2007;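 active means inhibition above a set limit, the mean inhibition across all tested compounds plus 3 SD, cut at about 34% in these data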;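 further: 0% = IFN-gamma with DMSO and 100% = IFN-gamma with 300 µM nifuroxazide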
NF-kB neuron act = activators of NF-kB expression in neurons, primary screen, cell-based, HTS; human neuronal cells, NF-kB reporter expression; active compounds read high; fold change at 12.5 µM; actives 1.6% (n = 190,000); in the data active means fold change above about 3.3
STAT3 inh = IL-6 driven STAT3 reporter inhibitors, primary screen, U3A cells, luciferase, luminescence, MLSCN library; IL-6 STAT3-luciferase reporter; host cell line lacks STAT1; inhibition, % at 5.5 µM; actives 0.89% (n = 190,000); AID 862, 2007;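 active means inhibition above the mean inhibition across all screened compounds plus 3 SD, cut at about 44% in these data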;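 further: 0% = DMSO only wells and 100% = 100 µM nifuroxazide control wells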
APP 5'UTR act = activators of APP 5'UTR luciferase reporter, primary screen, SH-SY5Y cells | AID 1276, 2008 | SH-SY5Y APP 5'UTR luciferase reporter, luminescence; zero percent = DMSO vehicle wells | actives 1% (n = 190,000) | activation, % at 2 µM;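 active means activation above a set limit, based on mean plus 3 SD of controls, cut at about 140% in these data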
STAT1 activator = STAT1 signaling activators, primary screen, cell-based, HTS, luciferase reporter. AID 932, 2007. activation (% of control), % at 5.5 µM. NIH 3T3 STAT1-luciferase reporter, IFN-gamma, luminescence; 100% = IFN-gamma alone, no compound. actives 2.6% (n = 200,000);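 active means activation above the screen-wide mean activation plus 3 SD, cut at about 130% in these data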;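 further: raw ratio to IFN-gamma control signal so 100% means no change and 0% no light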
An asterisk follows results filed as active; x = no result shown. In the library only some 4.9% were active in any assay of this set; here they are far more common.

SMILES	STAT3 act	STAT1 blocker	NF-kB neuron act	STAT3 inh	APP 5'UTR act	STAT1 activator
COc1cccc(C(=O)Nc2cccc3c2ccc2cccn23)c1	90.8	-9.2	1.27	13.6	19.7	108.4
CC(C)CN(C(=O)CSc1nn(-c2ccc(Cl)cc2)c(=S)s1)C1CCS(=O)(=O)C1 (stereo not drawn)	103.3	10.2	1.31	-6.7	9.7	92.5
COC(=O)C1C(=O)c2c([nH]c(C(=O)OC3CCCC3C)c2C)CC1C (stereo not drawn)	119.6	-39.6	3.01	-23.8	156.6*	138.1*
O=C(CSc1nnc(NC2CCCCC2)s1)Nc1ccc2c(c1)C(=O)c1ccccc1C2=O	101.4	-44.2	1.16	5.5	86.0	139.2*
CC(C)(CO)CNC(=O)CCc1nnc(CCCc2ccccc2)o1	107.8	-5.9	1.59	-2.9	8.7	105.5
CC(C)CC1c2[nH]c3ccccc3c2CCN1C(=O)C1CCOCC1 (stereo not drawn)	119.2	2.0	1.28	-8.3	1.0	97.4
CCOC(=O)Nc1cccc(NC(=O)c2ccccc2F)c1	90.8	4.9	1.35	11.3	0.9	95.5
CCOc1ccc(C(=O)Nc2ncccc2Cl)cc1	95.4	-33.6	2.47	9.7	42.5	129.3*
CC(=O)c1sc(NC(=O)c2ccc(C)c(C)c2)nc1C	75.0	-50.0	2.89	32.9	172.2*	146.9*
Cc1nn(C)cc1C(C(=O)NC1CCCCC1)N(C(=O)Cc1cccs1)c1ccc(Cl)cc1 (stereo not drawn)	102.0	-3.3	0.45	-2.4	-2.7	102.9
O=C(Nc1ccc2c(c1)OCCO2)c1ccc2nccnc2c1	63.2	-27.8	x	50.1*	165.3*	125.3
c1ccc(-c2noc(C34CC5CC(CC(C5)C3)C4)n2)cc1	100.0	-4.6	1.55	4.5	-8.0	104.3
c1csc(-c2ccnc3ncnn23)c1	81.3	6.5	1.05	23.7	23.3	93.5
C/C(=C\c1ccccc1)C(=O)NCCc1ccccc1	79.9	-7.0	4.52*	28.5	177.4*	105.2
CC1CCCCN1S(=O)(=O)c1ccc(C(=O)Nc2sccc2C(N)=O)cc1 (stereo not drawn)	118.4	-31.5	1.27	-12.7	77.7	128.6*
Cn1nc(C(=O)OCc2ccc(F)cc2)c2ccccc2c1=O	75.5	18.8	1.47	34.8	2.1	82.2
Cc1cccc(C)c1NC(=S)/C(=C(\[O-])c1cccs1)[n+]1ccccc1	91.3	-0.9	1.34	8.6	-4.3	103.2
CC(=O)Nc1cc(C(=O)NCCN2CCN(Cc3ccccc3)CC2)ccc1Sc1ccc(C)cc1	95.7	7.8	0.86	10.9	9.8	93.2
CCCCCn1nc(C)c(/C=N/NC(=O)c2ccoc2C)c1C	100.8	-20.1	1.18	0.0	58.7	118.6
Clc1nc2ccccc2cc1-c1nnn(-c2ccccc2)n1	x	-33.6	5.04*	x	112.2	132.9*
NNC(=O)c1sc(-c2ccc(Cl)cc2)cc1N	99.6	-34.4	1.13	5.4	6.7	134.5*
O=C(Nc1ccccc1)N1CCCC(CNS(=O)(=O)Cc2ccccc2)C1 (stereo not drawn)	106.7	-9.7	1.26	-0.4	3.5	107.0
CCCCn1c(SCC(=O)N2CCCC2)nc2cc(S(N)(=O)=O)ccc21	104.1	2.5	1.03	3.8	9.2	97.8
C=CCc1cccc2cc(C(=O)Nc3ccccc3C(=O)O)c(=O)oc12	99.6	71.8*	0.96	6.0	9.1	32.4
Cc1ccccc1NC(=O)N1c2ccccc2CC1C (stereo not drawn)	88.6	-15.7	1.45	14.9	-5.4	113.1
COC(=O)c1ccc(NC(=O)Cc2ccccc2)cc1	93.1	-34.8	2.1	11.5	38.0	132.0*
COC(=O)c1ccc(NC(=O)CN(c2ccc(OC)cc2)S(C)(=O)=O)cc1	122.1	-36.8	2.8	-24.0	20.0	134.0*
O=C(CCC1CCCN(Cc2ccc3c(c2)CCO3)C1)NCc1ccc(F)c(F)c1 (stereo not drawn)	104.9	0.8	1.03	0.3	-1.5	99.1
